Data from ChEMBL document CHEMBL4706527, “Identification of novel quinoline analogues bearing thiazolidinones as potent kinase inhibitors for the treatment of colorectal cancer” (Eur J Med Chem, 2020).
The source made the active and inactive calls. The calls are words filed in the database; no cut-off is given here.

Experiments:
[1] = test system: HT-29; experiment: cells; details: Homo sapiens
[2] = test system: HT-29; experiment: Antiproliferative activity against human HT-29 cells assessed as dead cells by measuring green fluorescent cells for 48 to 72 hrs by IncuCyte live-cell imaging assay; type: functional, cell-based
Method in brief: (§1)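 HT-29 cells (5×10^3/well) in DMEM with 10% FBS, cultured 24 h at 37 °C, 5% CO2, then treated with graded concentrations of compound; 0.1% DMSO vehicle control. YOYO-1 iodide DNA dye added; green-fluorescent cells counted as dead, imaged every 2 h for 72 h in an IncuCyte system. Three replicates; mean ± SD of three independent experiments.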

[3] = test system: HT-29; experiment: Antiproliferative activity against human HT-29 cells assessed as dead cells by measuring green fluorescent cells at 5 ug/mL for 72 hrs by IncuCyte live-cell imaging assay; type: functional, cell-based; details: dose 5.0 µg/ml
Method in brief: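 HT-29 cells (5×10^3 per well) in DMEM with 10% FBS at 37 °C, 5% CO2; compound added after 24 h culture. YOYO-1 iodide added, green-fluorescent cells counted as dead; live-cell imaging every 2 h for 72 h; three replicates; mean ± SD of three independent experiments.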

[4] = test system: HT-29; experiment: Antiproliferative activity against human HT-29 cells assessed as dead cells by measuring green fluorescent cells at 1 to 3 ug/mL by IncuCyte live-cell imaging assay; type: functional, cell-based
Method in brief: as §1

[5] = test system: HT-29; experiment: Cell cycle arrest in human HT-29 cells assessed as accumulation in G0/G1 phase at 3 ug/ml incubated for 48 hrs by propidium iodide base flow cytometry analysis (reference value: 71.6%); type: functional; details: dose 3 µg/ml
[6] = test system: FHC; experiment: Cytotoxicity aganist human FHC at 0.19 ug/ml measured after 72 hrs by IncuCyte live-cell imaging assay
[7] = test system: FHC; experiment: Antiproliferative activity aganist human FHC at 10 ug/ml measured after 72 hrs by MTT assay; type: cell-based; details: at 10 µg/mL
[8] = test system: HT-29; experiment: Cell cycle arrest in human HT-29 cells assessed as accumulation in G2/M phase at 3 ug/ml incubated for 48 hrs by propidium iodide base flow cytometry analysis (reference value: 2.4%); type: functional; details: dose 3 µg/ml
[9] = test system: HT-29; experiment: Cytotoxicity against human HT-29 cells assessed as reduction in cell viability at 5 ug/mL by MTT assay; type: functional, cell-based; details: dose 5.0 µg/ml
[10] = test system: FHC; experiment: Cytotoxicity aganist human FHC at 10 ug/ml measured after 72 hrs by IncuCyte live-cell imaging assay
[11] = test system: HT-29; experiment: Cytotoxicity against human HT-29 cells assessed as reduction in cell viability measured after 36 hrs by MTT assay; type: functional, cell-based; details: dose 0.56-1.67 µg/ml
[12] = test system: HT-29; experiment: Cell cycle arrest in human HT-29 cells assessed as accumulation in S phase at 3 ug/ml incubated for 48 hrs by propidium iodide base flow cytometry analysis (reference value: 22.4%); type: functional; details: dose 3 µg/ml
[13] = biological target: Proto-oncogene tyrosine-protein kinase Src (Homo sapiens, UniProt P12931); experiment: Inhibition of c-Src (unknown origin) using FAM-labelled peptide and ATP incubated for 10 mins by mobility shift assay
[14] = biological target: T1, Hepatocyte growth factor receptor (Homo sapiens, UniProt P08581); experiment: Inhibition of c-Met (unknown origin) using FAM-labelled peptide and ATP incubated for 10 mins by mobility shift assay relative to control
[15] = biological target: Serine/threonine-protein kinase B-raf (Homo sapiens, UniProt P15056); experiment: Inhibition of B-Raf (unknown origin) by mobility shift assay
[16] = biological target: Platelet-derived growth factor receptor alpha (Homo sapiens, UniProt P16234); experiment: Inhibition of PDGFR alpha (unknown origin) by mobility shift assay
[17] = test system: HT-29; experiment: Cell cycle arrest in human HT-29 cells assessed as accumulation in G2/M phase at 1 ug/ml incubated for 48 hrs by propidium iodide base flow cytometry analysis (reference value: 2.4%); type: functional; details: dose 1 µg/ml
[18] = test system: HT-29; experiment: Cell cycle arrest in human HT-29 cells assessed as accumulation in G0/G1 phase at 1 ug/ml incubated for 48 hrs by propidium iodide base flow cytometry analysis (reference value: 71.6%); type: functional; details: dose 1 µg/ml
[19] = biological target: T1, Hepatocyte growth factor receptor; experiment: Inhibition of c-Met (unknown origin) using FAM-labelled peptide and ATP incubated for 10 mins by mobility shift assay
[20] = biological target: Insulin-like growth factor 1 receptor (Homo sapiens, UniProt P08069); experiment: Inhibition of IGF1R (unknown origin) by mobility shift assay
[21] = test system: HT-29; experiment: Cytotoxicity against human HT-29 cells assessed as reduction in cell viability measured at 0.56 to 1.67 microg/ml by IncuCyte live-cell imaging assay; details: dose 0.56-1.67 µg/ml, TDE = time-dependent effect
[22] = test system: HT-29; experiment: Cell cycle arrest in human HT-29 cells assessed as accumulation in S phase at 0.3 ug/ml incubated for 48 hrs by propidium iodide base flow cytometry analysis (reference value: 22.4%); type: functional; details: dose 0.3 µg/ml
[23] = test system: HT-29; experiment: Cell cycle arrest in human HT-29 cells assessed as accumulation in G0/G1 phase at 0.3 ug/ml incubated for 48 hrs by propidium iodide base flow cytometry analysis (reference value: 71.6%); type: functional; details: dose 0.3 µg/ml
[24] = biological target: Macrophage-stimulating protein receptor (Homo sapiens, UniProt Q04912); experiment: Inhibition of Ron (unknown origin) using FAM-labelled peptide and ATP incubated for 10 mins by mobility shift assay
[25] = test system: HT-29; experiment: Cell cycle arrest in human HT-29 cells assessed as accumulation in S phase at 1 ug/ml incubated for 48 hrs by propidium iodide base flow cytometry analysis (reference value: 22.4%); type: functional; details: dose 1 µg/ml
[26] = biological target: T2, Tyrosine-protein kinase receptor UFO (Homo sapiens, UniProt P30530); experiment: Inhibition of AXL (unknown origin) using FAM-labelled peptide and ATP incubated for 10 mins by mobility shift assay
T2 sequence (P30530 whole entry): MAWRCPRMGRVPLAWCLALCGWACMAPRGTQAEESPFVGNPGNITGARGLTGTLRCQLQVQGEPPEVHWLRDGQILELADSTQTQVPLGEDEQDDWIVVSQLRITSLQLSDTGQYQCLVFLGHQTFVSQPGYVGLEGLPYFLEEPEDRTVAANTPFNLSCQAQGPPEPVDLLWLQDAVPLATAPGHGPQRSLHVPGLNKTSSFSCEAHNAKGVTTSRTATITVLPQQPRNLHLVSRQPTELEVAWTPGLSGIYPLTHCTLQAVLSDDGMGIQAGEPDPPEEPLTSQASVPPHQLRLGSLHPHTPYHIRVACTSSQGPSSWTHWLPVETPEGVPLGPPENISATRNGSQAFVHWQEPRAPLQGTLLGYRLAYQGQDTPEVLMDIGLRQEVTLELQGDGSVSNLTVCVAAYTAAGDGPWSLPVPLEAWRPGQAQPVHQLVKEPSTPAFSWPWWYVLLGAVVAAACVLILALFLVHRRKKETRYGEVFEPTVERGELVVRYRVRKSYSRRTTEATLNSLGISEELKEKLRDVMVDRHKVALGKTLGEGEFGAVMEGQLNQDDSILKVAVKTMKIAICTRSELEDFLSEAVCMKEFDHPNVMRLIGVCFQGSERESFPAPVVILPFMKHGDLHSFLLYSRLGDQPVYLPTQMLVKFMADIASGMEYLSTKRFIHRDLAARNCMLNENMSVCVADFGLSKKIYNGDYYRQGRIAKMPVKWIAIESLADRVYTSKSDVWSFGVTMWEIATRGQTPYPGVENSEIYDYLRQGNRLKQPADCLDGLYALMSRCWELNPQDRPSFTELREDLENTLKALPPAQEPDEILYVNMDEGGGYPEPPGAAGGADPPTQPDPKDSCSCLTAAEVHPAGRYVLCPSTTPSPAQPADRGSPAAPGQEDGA

[27] = test system: HT-29; experiment: Cell cycle arrest in human HT-29 cells assessed as accumulation in G2/M phase at 0.3 ug/ml incubated for 48 hrs by propidium iodide base flow cytometry analysis (reference value: 2.4%); type: functional; details: dose 0.3 µg/ml
[28] = biological target: Mast/stem cell growth factor receptor Kit (Homo sapiens, UniProt P10721); experiment: Inhibition of c-Kit (unknown origin) using FAM-labelled peptide and ATP incubated for 10 mins by mobility shift assay
Chain of Mast/stem cell growth factor receptor Kit (P10721 whole entry): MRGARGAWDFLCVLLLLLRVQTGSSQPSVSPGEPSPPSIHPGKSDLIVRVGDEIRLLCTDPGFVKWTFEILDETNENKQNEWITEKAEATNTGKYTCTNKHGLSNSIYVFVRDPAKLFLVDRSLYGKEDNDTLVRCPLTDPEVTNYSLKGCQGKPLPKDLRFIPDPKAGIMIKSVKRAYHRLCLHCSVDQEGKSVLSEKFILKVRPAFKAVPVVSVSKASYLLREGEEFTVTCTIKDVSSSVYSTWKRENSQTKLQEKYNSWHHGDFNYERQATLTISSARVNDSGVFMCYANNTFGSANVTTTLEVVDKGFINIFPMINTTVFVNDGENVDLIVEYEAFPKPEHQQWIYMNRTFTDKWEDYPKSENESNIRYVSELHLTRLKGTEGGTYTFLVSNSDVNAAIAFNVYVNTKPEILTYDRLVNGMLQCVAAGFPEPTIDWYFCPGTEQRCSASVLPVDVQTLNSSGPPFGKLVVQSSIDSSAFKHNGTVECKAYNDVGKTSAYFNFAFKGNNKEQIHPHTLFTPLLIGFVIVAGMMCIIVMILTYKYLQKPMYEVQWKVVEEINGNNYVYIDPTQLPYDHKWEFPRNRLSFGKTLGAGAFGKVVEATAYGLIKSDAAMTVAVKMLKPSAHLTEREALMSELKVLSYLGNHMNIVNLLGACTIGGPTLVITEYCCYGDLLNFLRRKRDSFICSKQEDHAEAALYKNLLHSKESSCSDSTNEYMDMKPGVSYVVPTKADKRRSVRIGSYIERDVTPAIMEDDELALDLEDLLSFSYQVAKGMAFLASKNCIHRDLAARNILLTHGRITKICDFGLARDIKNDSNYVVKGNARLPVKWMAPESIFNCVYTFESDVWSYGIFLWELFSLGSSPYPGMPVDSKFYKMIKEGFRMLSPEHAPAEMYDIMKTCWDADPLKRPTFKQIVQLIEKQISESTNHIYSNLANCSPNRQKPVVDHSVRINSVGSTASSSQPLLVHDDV

T1 sequence (P08581 whole entry): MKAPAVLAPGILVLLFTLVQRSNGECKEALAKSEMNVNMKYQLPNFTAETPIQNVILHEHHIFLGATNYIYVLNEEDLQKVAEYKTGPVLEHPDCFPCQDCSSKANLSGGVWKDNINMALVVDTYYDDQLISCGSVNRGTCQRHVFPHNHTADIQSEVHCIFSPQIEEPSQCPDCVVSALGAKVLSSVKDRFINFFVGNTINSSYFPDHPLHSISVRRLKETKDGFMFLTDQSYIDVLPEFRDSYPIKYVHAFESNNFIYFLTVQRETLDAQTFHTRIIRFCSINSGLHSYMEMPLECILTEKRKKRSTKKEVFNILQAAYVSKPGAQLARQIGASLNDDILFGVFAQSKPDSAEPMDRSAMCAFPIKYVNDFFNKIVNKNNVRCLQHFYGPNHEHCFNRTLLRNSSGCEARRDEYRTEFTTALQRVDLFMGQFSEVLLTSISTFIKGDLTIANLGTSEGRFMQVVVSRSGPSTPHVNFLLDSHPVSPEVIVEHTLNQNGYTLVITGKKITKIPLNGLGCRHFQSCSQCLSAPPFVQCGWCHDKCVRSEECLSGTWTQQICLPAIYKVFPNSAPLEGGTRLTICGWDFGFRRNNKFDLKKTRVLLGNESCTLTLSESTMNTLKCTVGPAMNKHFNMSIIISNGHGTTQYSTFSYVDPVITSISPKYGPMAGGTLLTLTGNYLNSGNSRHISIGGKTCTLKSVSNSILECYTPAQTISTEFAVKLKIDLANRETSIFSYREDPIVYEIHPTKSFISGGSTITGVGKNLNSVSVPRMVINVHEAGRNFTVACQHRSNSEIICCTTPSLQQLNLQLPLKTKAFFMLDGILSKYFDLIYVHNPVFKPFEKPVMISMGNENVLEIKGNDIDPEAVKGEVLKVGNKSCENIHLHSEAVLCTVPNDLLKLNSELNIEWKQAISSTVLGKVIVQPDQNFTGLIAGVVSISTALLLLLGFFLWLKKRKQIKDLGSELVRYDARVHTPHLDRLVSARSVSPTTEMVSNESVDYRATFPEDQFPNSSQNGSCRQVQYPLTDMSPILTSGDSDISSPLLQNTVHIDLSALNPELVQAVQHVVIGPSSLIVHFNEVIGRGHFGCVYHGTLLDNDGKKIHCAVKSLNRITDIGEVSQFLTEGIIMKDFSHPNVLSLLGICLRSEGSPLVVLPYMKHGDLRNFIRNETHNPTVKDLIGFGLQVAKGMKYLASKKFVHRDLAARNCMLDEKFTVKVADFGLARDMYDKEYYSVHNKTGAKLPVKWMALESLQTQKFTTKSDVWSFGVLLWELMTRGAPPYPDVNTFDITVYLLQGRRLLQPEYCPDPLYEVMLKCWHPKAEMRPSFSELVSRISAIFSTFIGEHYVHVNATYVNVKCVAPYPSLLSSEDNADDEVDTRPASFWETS
Chain of Serine/threonine-protein kinase B-raf (P15056 whole entry): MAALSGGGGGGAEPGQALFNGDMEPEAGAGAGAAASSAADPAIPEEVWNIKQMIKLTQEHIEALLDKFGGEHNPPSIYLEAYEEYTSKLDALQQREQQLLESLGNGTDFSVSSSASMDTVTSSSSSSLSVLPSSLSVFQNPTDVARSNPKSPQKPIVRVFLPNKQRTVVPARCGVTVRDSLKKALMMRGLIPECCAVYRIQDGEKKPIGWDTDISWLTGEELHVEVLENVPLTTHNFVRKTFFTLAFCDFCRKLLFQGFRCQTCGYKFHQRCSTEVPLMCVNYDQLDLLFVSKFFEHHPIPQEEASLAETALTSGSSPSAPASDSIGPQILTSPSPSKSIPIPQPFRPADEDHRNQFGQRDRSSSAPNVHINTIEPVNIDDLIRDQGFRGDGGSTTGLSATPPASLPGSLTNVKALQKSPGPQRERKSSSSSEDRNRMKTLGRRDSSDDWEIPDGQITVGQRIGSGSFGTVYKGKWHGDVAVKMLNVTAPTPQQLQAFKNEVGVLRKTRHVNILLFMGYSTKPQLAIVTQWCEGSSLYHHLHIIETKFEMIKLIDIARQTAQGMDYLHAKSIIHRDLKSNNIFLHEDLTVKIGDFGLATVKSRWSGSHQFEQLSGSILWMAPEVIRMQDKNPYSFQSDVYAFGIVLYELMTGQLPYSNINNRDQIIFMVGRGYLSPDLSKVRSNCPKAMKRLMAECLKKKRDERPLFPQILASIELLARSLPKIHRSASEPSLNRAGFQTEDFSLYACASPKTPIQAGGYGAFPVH
Chain of Proto-oncogene tyrosine-protein kinase Src (P12931 2-536 limits assumed): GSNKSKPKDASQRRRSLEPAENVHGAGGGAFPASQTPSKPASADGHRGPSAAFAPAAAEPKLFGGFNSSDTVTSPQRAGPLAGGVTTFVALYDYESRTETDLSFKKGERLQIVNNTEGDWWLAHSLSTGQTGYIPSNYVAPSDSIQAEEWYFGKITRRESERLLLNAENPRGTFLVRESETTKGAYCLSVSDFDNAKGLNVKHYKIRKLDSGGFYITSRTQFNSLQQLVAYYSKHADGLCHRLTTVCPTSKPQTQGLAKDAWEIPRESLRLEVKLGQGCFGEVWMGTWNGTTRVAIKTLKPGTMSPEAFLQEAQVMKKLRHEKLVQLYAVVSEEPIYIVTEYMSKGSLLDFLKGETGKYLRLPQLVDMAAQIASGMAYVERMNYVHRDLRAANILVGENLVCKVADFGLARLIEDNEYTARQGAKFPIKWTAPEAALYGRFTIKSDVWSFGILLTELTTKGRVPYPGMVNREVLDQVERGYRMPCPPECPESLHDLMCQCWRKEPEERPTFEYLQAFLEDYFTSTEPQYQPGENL
Chain of Insulin-like growth factor 1 receptor (P08069 31-736 limits assumed): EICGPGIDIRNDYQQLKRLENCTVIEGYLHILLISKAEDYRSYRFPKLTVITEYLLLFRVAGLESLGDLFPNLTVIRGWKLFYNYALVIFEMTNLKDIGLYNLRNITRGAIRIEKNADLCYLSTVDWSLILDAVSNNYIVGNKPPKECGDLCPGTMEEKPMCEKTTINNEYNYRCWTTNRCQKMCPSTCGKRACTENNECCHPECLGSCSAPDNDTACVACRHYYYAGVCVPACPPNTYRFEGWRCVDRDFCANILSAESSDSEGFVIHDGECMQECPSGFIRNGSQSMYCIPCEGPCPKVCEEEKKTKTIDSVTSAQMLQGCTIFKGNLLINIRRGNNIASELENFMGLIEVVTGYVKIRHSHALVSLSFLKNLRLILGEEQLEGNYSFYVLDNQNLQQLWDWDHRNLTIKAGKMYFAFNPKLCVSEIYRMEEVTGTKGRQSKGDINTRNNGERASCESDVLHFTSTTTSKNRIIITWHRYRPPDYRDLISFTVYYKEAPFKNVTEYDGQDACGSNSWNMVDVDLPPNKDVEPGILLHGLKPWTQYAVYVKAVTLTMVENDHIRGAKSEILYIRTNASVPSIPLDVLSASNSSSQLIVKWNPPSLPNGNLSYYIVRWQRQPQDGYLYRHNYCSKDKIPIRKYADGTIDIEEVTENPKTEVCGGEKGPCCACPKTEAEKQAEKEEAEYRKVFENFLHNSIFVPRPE
Chain of Insulin-like growth factor 1 receptor (P08069 741-1367 limits assumed): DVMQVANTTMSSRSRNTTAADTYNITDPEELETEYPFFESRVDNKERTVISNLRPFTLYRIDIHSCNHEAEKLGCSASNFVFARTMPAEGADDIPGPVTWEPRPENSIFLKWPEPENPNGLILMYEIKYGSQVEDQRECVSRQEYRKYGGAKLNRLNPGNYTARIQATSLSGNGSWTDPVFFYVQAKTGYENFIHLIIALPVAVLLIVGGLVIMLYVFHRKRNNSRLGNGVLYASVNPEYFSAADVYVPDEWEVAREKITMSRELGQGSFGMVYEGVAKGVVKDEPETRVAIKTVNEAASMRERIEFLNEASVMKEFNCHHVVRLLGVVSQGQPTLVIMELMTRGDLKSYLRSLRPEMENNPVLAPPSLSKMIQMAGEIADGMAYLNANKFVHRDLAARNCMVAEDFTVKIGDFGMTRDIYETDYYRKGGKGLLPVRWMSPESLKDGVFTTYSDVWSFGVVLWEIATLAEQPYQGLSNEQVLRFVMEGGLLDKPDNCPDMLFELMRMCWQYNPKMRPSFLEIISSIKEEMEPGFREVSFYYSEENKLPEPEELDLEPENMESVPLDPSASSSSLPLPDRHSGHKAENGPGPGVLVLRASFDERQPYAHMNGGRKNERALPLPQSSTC

Structure (SMILES): COc1cc2c(Oc3ccc(NC(=O)NN4C(=O)CSC4c4cccc(F)c4F)cc3)ccnc2cc1OC1CCN(C(=O)NC(C)C)CC1 (configuration not stated)
- IC50 [1]: 790 nM

Structure (SMILES): COc1cc2c(Oc3ccc(NC(=O)NN4C(=O)CSC4c4ccc(F)cc4)cc3)ccnc2cc1OC1CCN(C(=O)NC2CCCCC2)CC1 (configuration not stated)
- IC50 [1]: 3420 nM

Structure (SMILES): COc1cc2c(Oc3ccc(NC(=O)NN4C(=O)CSC4c4cccc(F)c4)cc3)ccnc2cc1OC1CCN(C(=O)NC(C)C)CC1 (configuration not stated)
- IC50 [1]: 670 nM

Structure (SMILES): CCNC(=O)N1CCC(Oc2cc3nccc(Oc4ccc(NC(=O)NN5C(=O)CSC5c5ccc(F)cc5)cc4)c3cc2OC)CC1 (configuration not stated)
- IC50 [1]: 2250 nM

Structure (SMILES): COc1cc2c(Oc3ccc(NC(=O)NN4C(=O)CSC4c4ccccc4F)cc3)ccnc2cc1OC1CCN(C(=O)NC(C)C)CC1 (configuration not stated)
- IC50 [1]: 410 nM

Structure (SMILES): COc1cc2c(Oc3ccc(NC(=O)NN4C(=O)CSC4c4ccc(F)cc4)cc3)ccnc2cc1OC1CCN(C(=O)NC(C)C)CC1 (configuration not stated)
- IC50 [1]: 860 nM

Structure (SMILES): COc1cc2c(Oc3cccc(NC(=O)NN4C(=O)CSC4c4c(F)cccc4F)c3)ccnc2cc1OC1CCN(C(=O)NC(C)C)CC1 (configuration not stated)
- IC50 [1]: > 10000 nM

Structure (SMILES): COc1cc2c(Sc3ccc(NC(=O)NN4C(=O)CSC4c4c(F)cccc4F)cc3)ccnc2cc1OC1CCN(C(=O)NC(C)C)CC1 (configuration not stated)
- IC50 [1]: 420 nM

Structure (SMILES): CNC(=O)c1cc(Oc2ccc(NC(=O)Nc3ccc(Cl)c(C(F)(F)F)c3)c(F)c2)ccn1 [REGORAFENIB]
- Activity [2]: Active
- Activity [3]: Active
- AC50 [4]: Active
- Activity [5]: 78.5%
- Activity [6]: Toxic
- Activity [7]: 13.5%
- Activity [8]: 2%
- Activity [9]: inactive
- Activity [10]: Toxic
- Activity [11]: inactive
- Activity [12]: 15.7%
- IC50 [1]: 2870 nM

Structure (SMILES): COc1cc2c(Sc3ccc(NC(=O)NN4C(=O)CSC4c4c(F)cccc4F)cc3)ccnc2cc1OCC1CCN(C(=O)NC(C)C)CC1 (configuration not stated)
- IC50 [1]: 390 nM

Structure (SMILES): COc1cc2c(Oc3ccc(NC(=O)NN4C(=O)CSC4c4ccc(F)cc4)cc3)ccnc2cc1OC1CCN(C(=O)NCc2ccccc2)CC1 (configuration not stated)
- IC50 [1]: 6600 nM

Structure (SMILES): CCCCNC(=O)N1CCC(Oc2cc3nccc(Oc4ccc(NC(=O)NN5C(=O)CSC5c5ccc(F)cc5)cc4)c3cc2OC)CC1 (configuration not stated)
- IC50 [1]: 1700 nM

Structure (SMILES): COc1cc2nccc(Sc3ccc(NC(=O)NN4C(=O)CSC4c4c(F)cccc4F)cc3)c2cc1OCC1CCN(C(=O)NC(C)C)CC1 (configuration not stated)
- IC50 [1]: > 10000 nM

Structure (SMILES): COc1cc2c(Oc3ccc(NC(=O)NN4C(=O)CSC4c4ccc(F)c(F)c4)cc3)ccnc2cc1OC1CCN(C(=O)NC(C)C)CC1 (configuration not stated)
- IC50 [1]: 1060 nM

Structure (SMILES): COc1cc2c(Sc3ccc(NC(=O)NN4C(=O)CSC4c4c(F)cccc4F)cc3)cc(N)nc2cc1OC1CCN(C(=O)NC(C)C)CC1 (configuration not stated)
- IC50 [1]: 5600 nM

Structure (SMILES): COc1cc2c(Oc3ccc(NC(=O)NN4C(=O)CSC4c4ccccc4)cc3)ccnc2cc1OC1CCN(C(=O)NC(C)C)CC1 (configuration not stated)
- IC50 [1]: 1260 nM

Structure (SMILES): COc1cc2c(Oc3ccc(NC(=O)NN4C(=O)CSC4c4c(F)cc(F)cc4F)cc3)ccnc2cc1OC1CCN(C(=O)NC(C)C)CC1 (configuration not stated)
- IC50 [1]: 910 nM

Structure (SMILES): COc1cc2c(Oc3ccc(NC(=O)NN4C(=O)CSC4c4ccc(F)cc4F)cc3)ccnc2cc1OC1CCN(C(=O)NC(C)C)CC1 (configuration not stated)
- IC50 [1]: 950 nM

Structure (SMILES): COc1cc2c(Sc3ccc(NC(=O)NN4C(=O)CSC4c4c(F)cccc4F)cc3)ccnc2cc1OC1CCCN(C(=O)NC(C)C)C1 (configuration not stated)
- IC50 [1]: > 10000 nM

Structure (SMILES): COc1cc2c(Oc3ccc(NC(=O)NN4C(=O)CSC4c4c(F)cccc4F)cc3)ccnc2cc1OC1CCN(C(=O)NC(C)C)CC1 (configuration not stated)
- Activity ([2]; dose 1-3 µg/ml, time 48-72 hrs): Dose-dependent effect
- Activity [3]: Active
- Activity ([4]; dose 1-3 µg/ml, time 48-72 hrs, TDE = time-dependent effect): Tde
- IC50 [13]: 421 nM
- Activity [5]: 71.2%
- IC50 [14]: 382 nM
- IC50 [15]: > 10000 nM
- Activity [7]: 26.7%
- IC50 [16]: 384 nM
- Activity [17]: 4.3%
- Activity [8]: 4.4%
- Activity [18]: 71.5%
- IC50 [19]: 382 nM
- IC50 [20]: > 10000 nM
- Activity [21]: Tde
- Activity [9]: Active
- Activity [10]: Toxic
- Activity [22]: 19.7%
- Activity [23]: 71.3%
- IC50 [24]: 122 nM
- Activity [25]: 20.3%
- IC50 [26]: 632 nM
- Activity [27]: 3.8%
- Activity [11]: Dose-dependent effect
- Activity [12]: 18.3%
- IC50 [1]: 310 nM
- IC50 [28]: > 10000 nM
